Screens (PubChem)
FN deposition inh = fibronectin deposition inhibition. hit rate 0.086% among 350,000. AID 743247. inhibition, % at 12.6 µM. AH1F fibroblasts, Alexa488-fibronectin deposition fluorescence, overnight;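 active means mean inhibition across replicates of 30% or more, regardless of how many single replicates reach that level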;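 further: positive control wells lacked labelled fibronectin entirely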
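Test system: AH1F fibroblast monolayer depositing Alexa488-labelled fibronectin into matrix. Input: 10000 cells per well. Technique: fluorescence, ex 485 nm, em 525 nm. Buffer or medium: DMEM plus 2% serum, read in PBS. Timing: 1 h cell adhesion before compound, then overnight fibronectin incubation. Compound: single dose, pinned. Read-out basis: inhibition from reduced deposited-fibronectin fluorescence.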
PAX8 inh HTS = lowers PAX8-driven luciferase in RMG-I cells; RMG-I TPO-luciferase reporter, SteadyGlo, 24 h; inhibition, % at 12.6 µM; hit rate 1.2% among 360,000; AID 652154;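 active means mean replicate inhibition at least 60% with every replicate also reaching 60%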;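 further: luciferase light reporting Pax8 driven TPO promoter activity; plate controls were median of neutral control wells for no effect and mitoxantrone controls for full effect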
RAD52 inh = inhibitors of human RAD52 DNA annealing; inhibition, % at 18.7 µM; AID 651710; P43351; hit rate 0.46% among 360,000; recombinant RAD52 DNA annealing, FRET fluorescence;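 active means every replicate showing at least 50% inhibition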
RAD54 inh = blocks human RAD54 Holliday junction branch migration. hit rate 0.14% among 360,000. inhibition, % at 10.4 µM. FAM/BHQ fluorescence;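 active means mean normalized replicate activity at least 40 and at least half of replicates scoring 40 or more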;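 further: 0% = median of neutral control wells and 100% = median of positive control wells; inhibitors cause a drop in the FAM fluorescence signal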
* hit, by the source's call; i = inactive; · = no result given; ! = a repeat was not active. Rows were chosen to be rich in hits. Some 1.3% of all compounds tested hit in one or more screens of this group.

SMILES	FN deposition inh	PAX8 inh HTS	RAD52 inh	RAD54 inh
COc1ccc(S(=O)(=O)N(C)C[C@H]2Oc3cc(C#CC4CCCC4)ccc3S(=O)(=O)N([C@@H](C)CO)C[C@H]2C)cc1	19.8	-2.3	3.4	3.1
O=S(=O)(c1ccccc1)N1CCCCN2[C@H](CO)[C@H](c3ccc(-c4ccccc4F)cc3)[C@H]2C1	-7.1	114.0*	51.5*	5.1
COc1ccccc1C#Cc1ccc2c(c1)O[C@H](CN(C)Cc1cccnc1)[C@H](C)CN([C@@H](C)CO)S2(=O)=O	8.9	86.7*	17.8	3.8
COc1cccc(-c2ccc(C3[C@@H]4CN(C(=O)C5CCC5)C[C@H]3N4)cc2)c1 (some centres undefined)	4.9	·	20.0	·
CCc1ccc(S(=O)(=O)/N=C2\C=C(Nc3ccc(C(=O)O)cc3)C(=O)c3ccccc32)cc1	12.4	92.6*	2.2	1.6
O=C1C(Cl)=C(NC(=O)c2ccccc2)C(=O)C(Cl)=C1NC(=O)c1ccccc1	12.6	79.9*	-7.7	-0.5
CC(NNC(=S)N1CCCCCC1)c1ccc2ccccc2n1 (centres undefined)	4.6	81.3*	3.2	·
CCCCOC(=O)Cn1c(=O)n(CC(=O)OCCCC)c2ccccc21	·	·	·	-2.8
Cc1noc(C)c1NC(=O)N(C)C[C@@H]1Oc2ccc(NC(=O)CCC(F)(F)F)cc2C(=O)N([C@@H](C)CO)C[C@H]1C	-7.5	·	·	·
COc1cccc2c1C(=O)c1c(O)c3c(c(O)c1C2=O)C[C@@](O)(C(=O)CO)C[C@@H]3OC1CC(N)C(O)C(C)O1 (some centres undefined)	-1.3	81.4*	i	·
COc1ccc(NC(=O)N[C@@H]2CC[C@@H](CCn3cc(-c4ccccn4)nn3)O[C@@H]2CO)cc1	-11.8	-9.9	-1.7	1.3
CC(=O)N/C(=C\c1ccccc1)C(=O)OCC(=O)NC1CCCC1	-4.2	149.7*	1.8	-1.6
Cc1ccc(S(=O)(=O)c2nc(S(=O)(=O)c3ccccc3)sc2N2CCN(CCO)CC2)cc1	8.0	71.5*	-11.8	12.2
O=S(=O)(c1ccc(F)cc1)N1CCCCN2[C@@H](CO)[C@H](c3ccc(-c4ccccc4F)cc3)[C@@H]2C1	·	9.8	58.8*	-6.4
Cc1ccc(S(=O)(=O)N(C)C[C@H]2Oc3c(NC(=O)c4ccc(-c5nccs5)cc4)cccc3C(=O)N([C@H](C)CO)C[C@@H]2C)cc1	·	-15.3	7.3	-1.2
Cc1cccc[n+]1CCCCCCCCCC[n+]1ccccc1C	-1.5	8.2	-1.1	7.9
C[C@@H]1CCCCO[C@@H](CN(C)C(=O)Nc2cccc3ccccc23)[C@H](C)CN([C@H](C)CO)C(=O)c2cc(NS(=O)(=O)c3ccc(Cl)cc3)ccc2O1	-3.0	94.1*	-23.3	4.9
Cc1cccc(C)c1-c1ccc(CN2C(CC(C)C)C(=O)N(Cc3cn(CC4CCCCC4)nn3)CCS2(=O)=O)cc1 (centres undefined)	-10.9	70.5*	-4.5	-0.1
CC(=O)c1cccc(-c2cnc3c(NC=O)cc(-c4ccccc4)cn23)c1	19.1	9.9	-85.4	3.2
COc1cc(-c2noc(C)c2-c2ccc(N(C)C)nc2)cc(OC)c1OC	9.7	74.2*	-10.3	-1.5
C[C@@H]1CCCCO[C@H](CN(C)S(=O)(=O)c2ccc(Cl)cc2)[C@H](C)CN([C@H](C)CO)C(=O)c2cc(NS(=O)(=O)c3ccc(Cl)cc3)ccc2O1	11.7	50.5	·	-9.5
CCN1CCN(c2cc(C)c3cc(NC(=S)N4CCN(c5ccc(F)cc5)CC4)ccc3n2)CC1	0.7	-0.3	-7.3	-4.7
O=C(Cn1cc(C(F)(F)F)ccc1=O)Nc1ccc2c(c1)OCO2	7.8	95.4*	-1.2	-3.5
COc1ccccc1C#Cc1ccc([C@H]2[C@@H](C#N)N(C(=O)C3CCCC3)[C@@H]2CO)cc1	-2.2	47.5	22.3	·
COC(=O)c1ccc(Cn2cnc3c(N)ncnc32)cc1	-5.8	-19.7	-9.2	-5.4
SMILES	FN deposition inh	PAX8 inh HTS	RAD52 inh	RAD54 inh
C[C@H](CO)N1C[C@H](C)[C@H](CN(C)Cc2ccncc2)OCCCC[C@H](C)Oc2ccc(NC(=O)Nc3ccc(C(F)(F)F)cc3)cc2C1=O	·	70.7*	31.6	2.3
O=C(CCN1CCC(c2ccccc2)C1)c1ccc2c(c1)OCCO2 (centres undefined)	-2.7	76.3*	-1.7	9.4
N=C(N)c1ccc(N)cc1	-1.6	3.9	99.6*	46.5
CCCCN(CC)CCNC(=O)c1cc2c(=O)[nH]c3ccccc3c2s1	-3.5	-24.8	-11.3	46.8
COc1ccc(CNCCC(c2ccc(OC(C)C)cc2)c2ccccc2OC)cc1 (centres undefined)	3.9	68.3*	-45.8	·
Cc1ccc(Cn2c(=N)c(C(=O)NCCN3CCOCC3)cc3c(=O)n4ccccc4nc32)cc1	8.5	-11.5	38.8	11.5
CN1c2ccc(-c3ccccc3)cc2[C@@H]2[C@@H](CCN2C(=O)CN2CCOCC2)[C@@H]1CO	30.0*	18.1	-8.5	4.1
C/C=C/c1cnc2c(c1)C(=O)N([C@@H](C)CO)C[C@@H](C)[C@@H](CN(C)Cc1ccc3c(c1)OCO3)O2	-13.2	2.1	5.4	-1.2
CCc1cccc2c(C(=O)CN3C(=O)NC4(CCCCC4)C3=O)c[nH]c12	-5.1	50.1	-8.3	3.6
CCC(=O)N(C)C[C@H]1Oc2ncc(C#Cc3ccncc3)cc2C(=O)N([C@H](C)CO)C[C@@H]1C	-0.5	·	-9.5	-6.7
CC1Cc2[nH]c(=S)[nH]c(=O)c2C(C)O1 (centres undefined)	1.4	-21.3	-11.1	·
